Results as given in paper PMC10127574 (ACS chemical biology, 2015).
Where two headings read alike, the source gives them in different places. One block for each molecule: values may come before it.

Legend:
extracellular IDE = biological target: T1, extracellular IDE (Homo sapiens, UniProt P14735); assay: cell-based IDE activity assay; details: for activity by hit cutoff criteria: Table 1 screening assays
T1 sequence (P14735 1-1019): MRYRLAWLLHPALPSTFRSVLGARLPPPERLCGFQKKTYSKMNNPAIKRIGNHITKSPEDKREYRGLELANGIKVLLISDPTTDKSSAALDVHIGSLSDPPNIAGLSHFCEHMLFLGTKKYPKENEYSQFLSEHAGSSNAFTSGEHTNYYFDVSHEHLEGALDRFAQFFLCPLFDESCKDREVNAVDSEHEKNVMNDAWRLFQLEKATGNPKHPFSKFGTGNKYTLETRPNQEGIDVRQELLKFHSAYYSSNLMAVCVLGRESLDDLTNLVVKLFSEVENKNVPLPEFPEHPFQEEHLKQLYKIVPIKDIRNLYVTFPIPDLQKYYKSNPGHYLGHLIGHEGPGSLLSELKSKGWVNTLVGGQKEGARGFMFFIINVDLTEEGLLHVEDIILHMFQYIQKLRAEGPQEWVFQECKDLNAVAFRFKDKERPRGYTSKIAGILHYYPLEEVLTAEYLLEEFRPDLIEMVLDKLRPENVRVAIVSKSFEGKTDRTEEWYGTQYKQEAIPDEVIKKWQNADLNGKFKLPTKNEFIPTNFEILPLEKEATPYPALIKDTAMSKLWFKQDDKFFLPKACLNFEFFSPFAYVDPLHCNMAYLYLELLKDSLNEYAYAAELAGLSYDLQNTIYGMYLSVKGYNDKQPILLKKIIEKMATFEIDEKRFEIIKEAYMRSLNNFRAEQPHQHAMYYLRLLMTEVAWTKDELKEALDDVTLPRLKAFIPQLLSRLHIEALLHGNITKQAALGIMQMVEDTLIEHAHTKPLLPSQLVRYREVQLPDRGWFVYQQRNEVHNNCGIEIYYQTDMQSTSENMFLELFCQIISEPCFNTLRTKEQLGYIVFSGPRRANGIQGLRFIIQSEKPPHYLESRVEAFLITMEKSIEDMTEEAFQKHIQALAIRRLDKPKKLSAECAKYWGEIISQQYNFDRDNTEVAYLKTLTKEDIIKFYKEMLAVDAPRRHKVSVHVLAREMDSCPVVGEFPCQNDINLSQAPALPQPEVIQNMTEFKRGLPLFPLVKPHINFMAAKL
Procedure, shortened: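 Extracellular IDE secreted by HEK-293 cells, harvested mechanically rather than by trypsin, served as the endogenous enzyme source. Activity was read by fluorescence polarization with fluoresceinated, biotinylated Aß peptide (FAßB) in DTT-free solutions. The primary screen used a nominal compound concentration of 6 μM. Confirmed hits were retested in dose-response format to give apparent IC50.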

[1] = biological target: T2, recombinant wild-type IDE (WT-IDE) (Homo sapiens, UniProt P14735); assay: cell-free IDE activity assay with fluorogenic peptide substrate FRET1; format: biochemical
T2 sequence (P14735 1-1019): T1 sequence (P14735 1-1019)

[2] = biological target: T3, cysteine-free form of IDE (CF-IDE) (Homo sapiens, UniProt P14735, C819S, form not given); assay: IDE activity assay with FRET1 using cysteine-free IDE; format: biochemical; details: read-out: ki CF-IDE
T3 sequence (P14735 42-1019 C819S): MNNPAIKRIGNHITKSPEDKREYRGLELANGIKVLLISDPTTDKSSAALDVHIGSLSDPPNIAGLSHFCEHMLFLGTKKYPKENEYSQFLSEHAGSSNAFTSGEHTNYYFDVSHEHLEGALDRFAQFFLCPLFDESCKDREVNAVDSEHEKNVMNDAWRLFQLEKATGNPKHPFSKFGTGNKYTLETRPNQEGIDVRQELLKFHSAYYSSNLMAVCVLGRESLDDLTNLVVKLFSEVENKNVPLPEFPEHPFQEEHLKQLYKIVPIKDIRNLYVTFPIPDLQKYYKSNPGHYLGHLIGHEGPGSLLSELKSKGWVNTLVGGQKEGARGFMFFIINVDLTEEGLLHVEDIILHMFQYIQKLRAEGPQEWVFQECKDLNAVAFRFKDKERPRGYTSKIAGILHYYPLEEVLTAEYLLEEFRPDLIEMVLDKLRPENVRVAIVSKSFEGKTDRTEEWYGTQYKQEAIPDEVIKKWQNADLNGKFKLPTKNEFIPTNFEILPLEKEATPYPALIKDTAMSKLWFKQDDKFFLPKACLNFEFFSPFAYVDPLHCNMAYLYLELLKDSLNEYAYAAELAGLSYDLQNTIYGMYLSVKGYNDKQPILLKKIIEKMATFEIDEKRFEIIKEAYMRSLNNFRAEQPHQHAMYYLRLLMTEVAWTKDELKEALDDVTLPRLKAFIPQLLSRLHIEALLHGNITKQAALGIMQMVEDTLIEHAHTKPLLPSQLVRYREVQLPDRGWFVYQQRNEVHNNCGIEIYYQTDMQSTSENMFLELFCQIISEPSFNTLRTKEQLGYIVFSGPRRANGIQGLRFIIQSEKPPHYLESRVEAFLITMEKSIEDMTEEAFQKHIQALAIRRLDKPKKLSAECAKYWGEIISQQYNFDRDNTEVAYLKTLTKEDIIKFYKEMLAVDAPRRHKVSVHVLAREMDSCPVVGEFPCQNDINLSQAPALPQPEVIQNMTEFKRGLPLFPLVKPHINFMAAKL

WT-IDE [3] = biological target: T4, WT-IDE (Homo sapiens, UniProt P14735); assay: kinetics of irreversible inhibition; format: biochemical; details: WT-IDE 2 nM, FRET1 5 μM; rate constant of irreversible step
T4 sequence (P14735 1-1019): T1 sequence (P14735 1-1019)
Procedure, shortened: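 Recombinant WT-IDE (2 nM) and FRET1 substrate (5 μM) were monitored continuously at 3-s intervals, starting immediately after adding inhibitor at several concentrations. Curve fits gave observed rate constants, which were plotted against inhibitor concentration. A hyperbolic fit gave kinhib and KM. LE was taken as ΔG/heavy atoms using KM; SEI as pKM/tPSA/100 Å2.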

WT-IDE [4] = biological target: T4, WT-IDE; assay: test for irreversible inhibition by 100-fold dilution; format: biochemical; details: 100 nM IDE with high inhibitor concentration 30 min, then 100-fold dilution
Procedure, shortened: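 Recombinant WT-IDE activity was measured with FRET1 substrate in DTT-free solutions under three conditions. (1) 1 nM enzyme with "high" inhibitor concentrations. (2) 1 nM enzyme with 100-fold lower concentrations. (3) 100 nM enzyme preincubated 30 min with "high" concentrations, then diluted 100-fold to 1 nM enzyme and "low" inhibitor before assay. Reversible and irreversible reference inhibitors were run alongside.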

WT-IDE [5] = biological target: T4, WT-IDE; assay: IDE activity in the presence of reducing agents / reversal by DTT; format: biochemical
[6] = biological target: T5, intracellular pools of IDE (Homo sapiens, UniProt P14735); assay: intracellular IDE activity after incubation of intact HEK cells; format: cell-based; details: 10 μM, 36 h
T5 sequence (P14735 1-1019): T1 sequence (P14735 1-1019)
Procedure, shortened: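 Confluent HEK monolayers were exposed 36 h to 10 μM compound or DMSO vehicle, and conditioned medium was collected. Cells were washed 3× in PBS and held 30 min in hypotonic 50 mM Tris-HCl at 4 °C. They were scraped, extruded 3× through a 30G needle and spun 10,000 × g, 10 min, 4 °C. Supernatant activity was assayed by FAßB degradation without or with 1 mM DTT.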

IDE mutant sC819 = assay: inhibition of single-cysteine IDE mutant sC819; format: biochemical, human; details: Figure 3B
IDE mutant sC812 = assay: inhibition of single-cysteine IDE mutant sC812; format: biochemical, human; details: Figure 3B
[7] = read-out: IC50^app cell-based, Table 1, HEK-293 cells, extracellular IDE
[8] = read-out: IC50^app cell-free, Table 1, WT-IDE, FRET1

Structure (SMILES): O=c1c2ccccc2sn1-c1cc(S(=O)(=O)N2CCOCC2)ccc1N1CCOCC1 [Compound 1]
IC50 (extracellular IDE; [7]): 1.4 µM | IC50 (extracellular IDE; read-out: IC50^app cell-based, Table 2): 1.4 µM | IC50 ([1]; read-out: IC50^app against WT-IDE, cell-free): 0.233 µM | IC50 [1, 8]: 0.23 µM | Ki [2]: 8.18 µM | kinhib (WT-IDE [3]): 2.05 min⁻¹ | reversibility of inhibition in dilution experiments (WT-IDE [4]): irreversible | reversibility of WT-IDE inhibition by treatment with dithiothreitol (WT-IDE [5]; DTT treatment, Figure 2E): reversible | activity in the presence of excess DTT, ß-mercaptoethanol or reduced glutathione (WT-IDE [5]; excess reducing agent, Supplementary Figure S1A): no activity was detected | effect on intracellular pools of IDE after prolonged incubation of intact cells [6]: unaffected | inhibition of single-cysteine mutant sC819 (IDE mutant sC819): strongly inhibited | inhibition of single-cysteine mutant sC812 (IDE mutant sC812): no significant effect

Structure (SMILES): O=C(O)c1ccccc1NS(=O)(=O)c1cccc(-n2sc3ccccc3c2=O)c1 [Compound 2]
IC50 (extracellular IDE; [7]): 2.1 µM | IC50 [1, 8]: 0.54 µM

Structure (SMILES): Cc1ccc(-n2sc3ccccc3c2=O)cc1S(=O)(=O)N1CCCCC1 [Compound 3]
IC50 (extracellular IDE; [7]): 4 µM | IC50 [1, 8]: 1.03 µM

Structure (SMILES): CCN1C(=O)C=CC1=O [NEM, N-ethylmaleimide, reference compound]
reversibility of inhibition in dilution experiments (WT-IDE [4]): irreversible | inhibition of single-cysteine mutant sC819 (IDE mutant sC819): completely inhibited | inhibition of single-cysteine mutant sC812 (IDE mutant sC812): completely inhibited

Continued, values first:

IC50 (extracellular IDE; [7]): 5.6 µM | IC50 [1, 8]: 1.12 µM
Structure (SMILES): O=c1c2ccccc2sn1-c1cc(S(=O)(=O)N2CCOCC2)ccc1N1CCCC1 [Compound 4]

activity by hit cutoff criteria (extracellular IDE): inactive | IC50 (extracellular IDE; [7]): > 10 µM
Structure (SMILES): CN(C)S(=O)(=O)c1cccc(-n2sc3ccccc3c2=O)c1 [Compound 5]

activity by hit cutoff criteria (extracellular IDE): inactive | IC50 (extracellular IDE; [7]): > 10 µM | IC50 [1, 8]: > 10 µM
Structure (SMILES): O=c1c2ccccc2sn1-c1ccc(S(=O)(=O)N2CCCC2)cc1 [Compound 6]

activity by hit cutoff criteria (extracellular IDE): active | IC50 (extracellular IDE; [7]): 3.9 µM | IC50 [1, 8]: 1.8 µM
Structure (SMILES): O=c1c2cc(F)ccc2sn1-c1ccccc1 [Compound 7]

IC50 (extracellular IDE): 0.12 µM | IC50 [1]: 0.071 µM | Ki [2]: 7.89 µM | kinhib (WT-IDE [3]): 15.3 min⁻¹
Structure (SMILES): O=c1c2cc(C(F)(F)F)ccc2sn1-c1cc(S(=O)(=O)N2CCOCC2)ccc1N1CCOCC1 [Compound 9, 2-(2-morpholin-4-yl-5-morpholin-4-ylsulfonylphenyl)-5-(trifluoromethyl)-1,2-benzothiazol-3-one]
